# Measurements published in ChEMBL document CHEMBL3244060, “Methotrexate analogues. 8. Synthesis and biological evaluation of bisamide derivatives as potential prodrugs” (J Med Chem, 1977).
# Activity calls are given as the source filed them. No cut-off for these calls is given here.
# Experiments:
# CCRF-CEM = assay: Cytotoxicity against human CCRF-CEM cells assessed as growth inhibition; type: functional; settings: read-out: ID50 (the source's name)
# L1210 [1] = assay: Antitumor activity against mouse L1210 cells allografted in mouse assessed as increase in life span at 0.18 mg/kg, sc administered daily up to death started on day 5 post tumor implantation relative to control; type: functional; settings: 120 h, route subcutaneous
# [2] = biological target: Dihydrofolate reductase (Lactobacillus casei) (UniProt P00381); assay: Inhibition of methotrexate-resistant Lactobacillus casei ATCC 7469 dihydrofolate reductase; settings: Lacticaseibacillus casei
# Serum [3] = assay: Prodrug conversion in rat whole serum assessed as formation of methotrexate measured after 1 hr by TLC analysis; type: ADME
# Method in brief: (§1)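 Fresh rat serum 0.9 mL plus compound 0.006 g in 0.1 mL Me2SO, incubated at 37 °C with gentle shaking for up to 24 h. Cooled on ice, diluted 1.5-fold with methanol to precipitate protein, centrifuged. Supernatant run on fluorescent cellulose TLC developed with 0.5 M phosphate buffer pH 7.4 to detect parent compound and metabolites.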
# L1210 [4] = assay: Antitumor activity against mouse L1210 cells allografted in mouse assessed as increase in life span at 400 mg/kg, ip qd administered every 3 days for 7 days relative to control; type: functional; settings: route intraperitoneal
# Method in brief: (§2)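 L1210 cells (10^5) implanted ip in mice on day 0. Compounds given ip in 10% Tween 80 on days 1, 4 and 7, at doses from 15 to 525 mg/kg. Methotrexate was given as the disodium salt in aqueous solution. Groups had 5 treated and 10-15 control animals. %ILS = 100 × (T − C)/C, where T and C are median survival days of treated and control mice.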
# L1210 [5] = assay: Antitumor activity against mouse L1210 cells allografted in mouse assessed as increase in life span at 50 mg/kg, ip qd administered every 3 days for 7 days relative to control; type: functional; settings: route intraperitoneal; method in brief: as §2
# L1210 [6] = assay: Antitumor activity against mouse L1210 cells allografted in mouse assessed as median survival time at 100 mg/kg, ip qd administered every 3 days for 7 days; type: functional; settings: route intraperitoneal
# Method in brief: (§3)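 Mice were inoculated ip with 10^5 L1210 leukemia cells on day 0. Dosing was ip on days 1, 4 and 7 in 10% Tween 80, with the methotrexate disodium salt in water, over 15–525 mg/kg. Survival was recorded in days as the range and median per group, with 5 treated and 10-15 untreated controls.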
# L1210 [7] = assay: Antitumor activity against mouse L1210 cells allografted in mouse assessed as median survival time at 25 mg/kg, ip qd administered every 3 days for 7 days; type: functional; settings: route intraperitoneal; method in brief: as §3
# [8] = Cytotoxicity against RBL cells assessed as growth inhibition; type: functional; settings: Rattus norvegicus, read-out: ID50 (the source's name)
# Plasma = assay: Prodrug conversion in mouse plasma assessed as formation of methotrexate at 100 mg/kg, ip measured after 6 to 24 hrs by TLC analysis; type: ADME, organism-based; design: dose 100 mg/kg, route intraperitoneal; settings: in vivo
# Method in brief: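 Normal mice received a single ip dose of 100 mg/kg in 10% Tween 80. One animal was killed at 6 h and one at 24 h. Blood was taken by ocular puncture with a heparinized syringe and the red cells spun down. Plasma 0.2 mL was cooled on ice and diluted with methanol 0.4 mL to precipitate protein, then centrifuged. Analysed by cellulose TLC developed in 0.5 M phosphate buffer pH 7.4.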
# L1210 [9] = assay: Antitumor activity against mouse L1210 cells allografted in mouse assessed as increase in life span at 25 mg/kg, ip qd administered every 3 days for 7 days relative to control; type: functional; settings: route intraperitoneal; method in brief: as §2
# L1210 [10] = assay: Antitumor activity against mouse L1210 cells allografted in mouse assessed as increase in life span at 150 mg/kg, ip qd administered every 3 days for 7 days relative to control; type: functional; settings: route intraperitoneal; method in brief: as §2
# Serum [11] = assay: Prodrug conversion in rat whole serum assessed as formation of methotrexate at 0.006 g measured up to 24 hrs by TLC analysis; type: ADME; method in brief: as §1
# L1210 [12] = assay: Antitumor activity against mouse L1210 cells allografted in mouse assessed as increase in life span at 100 mg/kg, ip qd administered every 3 days for 7 days relative to control; type: functional; settings: route intraperitoneal; method in brief: as §2
# L1210 [13] = assay: Antitumor activity against mouse L1210 cells allografted in mouse assessed as median survival time at 150 mg/kg, ip qd administered every 3 days for 7 days; type: functional; settings: route intraperitoneal; method in brief: as §3
# L1210 [14] = assay: Antitumor activity against mouse L1210 cells allografted in mouse assessed as median survival time at 400 mg/kg, ip qd administered every 3 days for 7 days; type: functional; settings: route intraperitoneal; method in brief: as §3
# L1210 [15] = assay: Antitumor activity against mouse L1210 cells allografted in mouse assessed as median survival time at 200 mg/kg, ip qd administered every 3 days for 7 days; type: functional; settings: route intraperitoneal; method in brief: as §3
# Liver = assay: Prodrug conversion in mouse liver assessed as formation of methotrexate at 100 mg/kg, ip measured after 6 to 24 hrs by TLC analysis; type: ADME, organism-based; design: dose 100 mg/kg, route intraperitoneal; settings: in vivo
# L1210 [16] = assay: Antitumor activity against mouse L1210 cells allografted in mouse assessed as median survival time at 50 mg/kg, ip qd administered every 3 days for 7 days; type: functional; settings: route intraperitoneal; method in brief: as §3
# L1210 [17] = assay: Antitumor activity against mouse L1210 cells allografted in mouse assessed as increase in life span at 200 mg/kg, ip qd administered every 3 days for 7 days relative to control; type: functional; settings: route intraperitoneal; method in brief: as §2
# L1210 [18] = assay: Antitumor activity against mouse L1210 cells allografted in mouse assessed as increase in life span at 15 to 525 mg/kg, ip qd administered every 3 days for 7 days; type: functional, organism-based
# Method in brief: (§4)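 Mice inoculated ip with 10^5 L1210 cells on day 0. Test agents injected ip in 10% Tween 80 on days 1, 4 and 7; doses 15 to 525 mg/kg. Positive control given as disodium salt in aqueous solution. Test groups of 5, control groups of 10-15. Median survival scored; %ILS = 100 × (T − C)/C.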
# Mus musculus = assay: Toxicity in mouse allografted with mouse L1210 cells at 15 to 525 mg/kg, ip qd administered every 3 days for 7 days; type: organism-based; design: dose 15-525 mg/kg, route intraperitoneal; settings: in vivo; method in brief: as §4
# L1210 [19] = assay: Antitumor activity against mouse L1210 cells allografted in mouse assessed as median survival time at 225 mg/kg, ip qd administered every 3 days for 7 days; type: functional; settings: route intraperitoneal; method in brief: as §3
# L1210 [20] = assay: Antitumor activity against mouse L1210 cells allografted in mouse assessed as increase in life span at 350 mg/kg, ip qd administered every 3 days for 7 days relative to control; type: functional; settings: route intraperitoneal; method in brief: as §2
# L1210 [21] = assay: Antitumor activity against mouse L1210 cells allografted in mouse assessed as median survival time at 525 mg/kg, ip qd administered every 3 days for 7 days; type: functional; settings: route intraperitoneal; method in brief: as §3
# L1210 [22] = assay: Antitumor activity against mouse L1210 cells allografted in mouse assessed as median survival time at 350 mg/kg, ip qd administered every 3 days for 7 days; type: functional; settings: route intraperitoneal; method in brief: as §3
# L1210 [23] = assay: Antitumor activity against mouse L1210 cells allografted in mouse assessed as increase in life span at 225 mg/kg, ip qd administered every 3 days for 7 days relative to control; type: functional; settings: route intraperitoneal; method in brief: as §2
# L1210 [24] = assay: Antitumor activity against mouse L1210 cells allografted in mouse assessed as increase in life span at 525 mg/kg, ip qd administered every 3 days for 7 days relative to control; type: functional; settings: route intraperitoneal; method in brief: as §2
# Dihydrofolate reductase (Lactobacillus casei), sequence (P00381 whole entry): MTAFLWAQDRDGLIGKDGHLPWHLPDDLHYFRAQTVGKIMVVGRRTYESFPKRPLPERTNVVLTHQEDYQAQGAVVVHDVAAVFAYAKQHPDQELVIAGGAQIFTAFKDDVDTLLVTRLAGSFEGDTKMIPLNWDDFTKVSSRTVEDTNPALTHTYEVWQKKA
compound,measurement,setting,value
COc1ccc(CCNC(=O)CC[C@H](NC(=O)c2ccc(N(C)Cc3cnc4nc(N)nc(N)c4n3)cc2)C(=O)NCCc2ccc(OC)c(OC)c2)cc1OC,IC50,CCRF-CEM,> 10 µg/mL
CCCCNC(=O)CC[C@H](NC(=O)c1ccc(N(C)Cc2cnc3nc(N)nc(N)c3n2)cc1)C(=O)NCCCC,IC50,CCRF-CEM,> 10 µg/mL
Nc1nc(N)c2nc(CNc3ccc(C(=O)N[C@@H](CCC(=O)O)C(=O)O)cc3)cnc2n1 [AMINOPTERIN],ILS at 0.18 mg/kg,L1210 [1],30%
CN(Cc1cnc2nc(N)nc(N)c2n1)c1ccc(C(=O)N[C@@H](CCC(=O)NCCc2ccccc2)C(=O)NCCc2ccccc2)cc1,IC50,CCRF-CEM,> 10 µg/mL
CCCCOC(=O)CC[C@H](NC(=O)c1ccc(N(C)Cc2cnc3nc(N)nc(N)c3n2)cc1)C(=O)OCCCC,ID50,[2],5 ×10⁻⁷ M
same,Drug metabolism,Serum [3],metabolite_detected
same,IC50,CCRF-CEM,0.032 µg/mL
CN(Cc1cnc2nc(N)nc(N)c2n1)c1ccc(C(=O)N[C@@H](CCC(=O)NCc2ccccc2)C(=O)NCc2ccccc2)cc1,ILS at 400 mg/kg,L1210 [4],-11%
same,ILS at 50 mg/kg,L1210 [5],44%
same,MST,L1210 [6],13 days
same,MST,L1210 [7],12 days
same,IC50,[8],2.5 µg/mL
same,IC50,CCRF-CEM,7.6 µg/mL
same,Drug metabolism,Plasma,metabolite_detected
same,ILS at 25 mg/kg,L1210 [9],33%
same,ILS at 150 mg/kg,L1210 [10],66%
same,Drug metabolism,Serum [11],metabolite_notdetected
same,ILS at 100 mg/kg,L1210 [12],44%
same,MST,L1210 [13],15 days
same,MST,L1210 [14],8 days
same,MST,L1210 [15],9 days
same,Drug metabolism,Liver,metabolite_detected
same,MST,L1210 [16],13 days
same,ILS at 200 mg/kg,L1210 [17],0%
CN(C)CCNC(=O)CC[C@H](NC(=O)c1ccc(N(C)Cc2cnc3nc(N)nc(N)c3n2)cc1)C(=O)NCCN(C)C,IC50,CCRF-CEM,> 10 µg/mL
CN(C)CCCNC(=O)CC[C@H](NC(=O)c1ccc(N(C)Cc2cnc3nc(N)nc(N)c3n2)cc1)C(=O)NCCCN(C)C,Activity,L1210 [18],inactive
same,Activity,Mus musculus,Toxic
CCCNC(=O)CC[C@H](NC(=O)c1ccc(N(C)Cc2cnc3nc(N)nc(N)c3n2)cc1)C(=O)NCCC,MST,L1210 [19],14 days
same,ID50,[2],1.8 ×10⁻⁷ M
same,ILS at 350 mg/kg,L1210 [20],18%
same,IC50,CCRF-CEM,7 µg/mL
same,ILS at 150 mg/kg,L1210 [10],0%
same,MST,L1210 [21],13 days
same,Drug metabolism,Serum [11],metabolite_notdetected
same,MST,L1210 [13],11 days
same,MST,L1210 [22],13 days
same,ILS at 225 mg/kg,L1210 [23],27%
same,ILS at 525 mg/kg,L1210 [24],18%
